Active and inactive are the calls of the source. The rule behind the calls is not given here.
Assays:
[1] = system: Staphylococcus aureus; test: Antibacterial activity against Staphylococcus aureus 45 by two-fold agar dilution method; type: functional
How it was run: (§1)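 MIC determined by twofold serial dilution in brain-heart infusion agar. Values are reported in µg/mL.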

[2] = system: Pseudomonas aeruginosa; test: Antibacterial activity against Pseudomonas aeruginosa by two-fold agar dilution method; type: functional, organism-based; how it was run: as §1
[3] = system: Proteus mirabilis; test: Antibacterial activity against Proteus mirabilis by two-fold agar dilution method; type: functional; how it was run: as §1
[4] = system: Proteus vulgaris; test: Antibacterial activity against Proteus vulgaris by two-fold agar dilution method; type: functional; how it was run: as §1
[5] = system: Pasteurella multocida; test: Antibacterial activity against Pasteurella multocida 10544 by two-fold agar dilution method; type: functional; how it was run: as §1
[6] = system: Salmonella typhi; test: Antibacterial activity against Salmonella typhi by two-fold agar dilution method; type: functional, Salmonella enterica subsp. enterica serovar Typhi; settings: Salmonella enterica
How it was run: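 MIC in µg/mL by twofold serial agar dilution on brain-heart infusion agar.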

[7] = system: Staphylococcus aureus; test: Antibacterial activity against Staphylococcus aureus Smith by two-fold agar dilution method; type: functional; how it was run: as §1
[8] = system: Klebsiella pneumoniae; test: Antibacterial activity against Klebsiella pneumoniae 8045 by two-fold agar dilution method; type: functional; how it was run: as §1
[9] = system: Enterococcus; test: Antibacterial activity against Enterococcus 89 by two-fold agar dilution method; type: functional; how it was run: as §1
[10] = system: Streptococcus pyogenes; test: Antibacterial activity against Streptococcus pyogenes C-203 by two-fold agar dilution method; type: functional; how it was run: as §1
[11] = system: Escherichia coli; test: Antibacterial activity against Escherichia coli Juhl by two-fold agar dilution method; type: functional; how it was run: as §1

Row | SMILES | MIC [1] | Activity [2] | MIC [3] | MIC [4] | MIC [5] | MIC [6] | MIC [7] | MIC [8] | MIC [9] | MIC [10] | MIC [11]
1 | C/C(=N\NC(=O)c1cccnc1)C1=C(O)[C@H](N)[C@@H]2Cc3c(c(O)c4c(O)c(C)ccc4c3C)C(=O)[C@]2(O)C1=O.Cl | > 100 µg/mL | inactive | > 100 µg/mL | > 100 µg/mL | 12.5 µg/mL | 100 µg/mL | > 100 µg/mL | 100 µg/mL | > 100 µg/mL | 100 µg/mL | 100 µg/mL
2 | C/C(=N\NC(=O)CC#N)C1=C(O)[C@H](N)[C@@H]2Cc3c(c(O)c4c(O)c(C)ccc4c3C)C(=O)[C@]2(O)C1=O.Cl | 50 µg/mL | inactive | 12.5 µg/mL | 12.5 µg/mL | 1.56 µg/mL | 12.5 µg/mL | 50 µg/mL | 12.5 µg/mL | 50 µg/mL | 50 µg/mL | 50 µg/mL
3 | COc1ccc(/N=C(\C)C2=C(O)[C@H](N)[C@@H]3Cc4c(c(O)c5c(O)c(C)ccc5c4C)C(=O)[C@]3(O)C2=O)cc1.Cl | 12.5 µg/mL | inactive | 6.2 µg/mL | 3.1 µg/mL | 0.78 µg/mL | 3.1 µg/mL | 12.5 µg/mL | 3.1 µg/mL | 6.2 µg/mL | 3.1 µg/mL | 25 µg/mL
4 | C/C(=N\NC(=O)c1ccncc1)C1=C(O)[C@H](N)[C@@H]2Cc3c(c(O)c4c(O)c(C)ccc4c3C)C(=O)[C@]2(O)C1=O.Cl (stereo in doubt) | 50 µg/mL | inactive | 12.5 µg/mL | 12.5 µg/mL | 6.2 µg/mL | 12.5 µg/mL | 50 µg/mL | 12.5 µg/mL | 50 µg/mL | 12.5 µg/mL | 50 µg/mL
5 | C/C(=N\c1ccc(Cl)cc1)C1=C(O)[C@H](N)[C@@H]2Cc3c(c(O)c4c(O)c(C)ccc4c3C)C(=O)[C@]2(O)C1=O.Cl | 6.2 µg/mL | inactive | 3.1 µg/mL | 1.56 µg/mL | 0.39 µg/mL | 3.1 µg/mL | 6.2 µg/mL | 3.1 µg/mL | 25 µg/mL | 6.2 µg/mL | 25 µg/mL
6 | C/C(=N\c1ccc(F)cc1)C1=C(O)[C@H](N)[C@@H]2Cc3c(c(O)c4c(O)c(C)ccc4c3C)C(=O)[C@]2(O)C1=O.Cl | 12.5 µg/mL | inactive | 3.1 µg/mL | 1.56 µg/mL | 0.39 µg/mL | 1.5 µg/mL | 6.2 µg/mL | 1.56 µg/mL | 12.5 µg/mL | 3.1 µg/mL | 6.2 µg/mL
7 | C/C(=N\Nc1ccccc1)C1=C(O)[C@H](N)[C@@H]2Cc3c(c(O)c4c(O)c(C)ccc4c3C)C(=O)[C@]2(O)C1=O.Cl | 6.2 µg/mL | inactive | 50 µg/mL | 50 µg/mL | 0.78 µg/mL | 25 µg/mL | 6.2 µg/mL | 12.5 µg/mL | 12.5 µg/mL | 6.2 µg/mL | 50 µg/mL
8 | C/C(=N\NC(=O)c1ccc(O)cc1)C1=C(O)[C@H](N)[C@@H]2Cc3c(c(O)c4c(O)c(C)ccc4c3C)C(=O)[C@]2(O)C1=O.Cl (stereo in doubt) | 50 µg/mL | inactive | 12.5 µg/mL | 12.5 µg/mL | 3.1 µg/mL | 25 µg/mL | 50 µg/mL | 25 µg/mL | 100 µg/mL | 50 µg/mL | 50 µg/mL
9 | C/C(=N\NC(=O)c1ccc(N)cc1)C1=C(O)[C@H](N)[C@@H]2Cc3c(c(O)c4c(O)c(C)ccc4c3C)C(=O)[C@]2(O)C1=O.Cl (stereo in doubt) | 50 µg/mL | inactive | 12.5 µg/mL | 12.5 µg/mL | 1.56 µg/mL | 12.5 µg/mL | 50 µg/mL | 12.5 µg/mL | 50 µg/mL | 25 µg/mL | 50 µg/mL
10 | CNC(=O)N/N=C(\C)C1=C(O)[C@H](N)[C@@H]2Cc3c(c(O)c4c(O)c(C)ccc4c3C)C(=O)[C@]2(O)C1=O.Cl | 50 µg/mL | inactive | 50 µg/mL | 25 µg/mL | 3.1 µg/mL | 25 µg/mL | 25 µg/mL | 12.5 µg/mL | 50 µg/mL | 25 µg/mL | 50 µg/mL
11 | C/C(=N\N1CCOCC1)C1=C(O)[C@H](N)[C@@H]2Cc3c(c(O)c4c(O)c(C)ccc4c3C)C(=O)[C@]2(O)C1=O.Cl | 12.5 µg/mL | inactive | 12.5 µg/mL | 6.2 µg/mL | 0.78 µg/mL | 3.1 µg/mL | 12.5 µg/mL | 6.2 µg/mL | 12.5 µg/mL | 12.5 µg/mL | 25 µg/mL
12 | C/C(=N\NC(N)=S)C1=C(O)[C@H](N)[C@@H]2Cc3c(c(O)c4c(O)c(C)ccc4c3C)C(=O)[C@]2(O)C1=O.Cl | 50 µg/mL | inactive | 50 µg/mL | 50 µg/mL | 3.1 µg/mL | 25 µg/mL | 50 µg/mL | 25 µg/mL | 100 µg/mL | 25 µg/mL | 100 µg/mL
13 | C/C(=N\NC(=O)c1ccccc1O)C1=C(O)[C@H](N)[C@@H]2Cc3c(c(O)c4c(O)c(C)ccc4c3C)C(=O)[C@]2(O)C1=O.Cl | > 100 µg/mL | inactive | > 100 µg/mL | > 100 µg/mL | 25 µg/mL | > 100 µg/mL | > 100 µg/mL | > 100 µg/mL | > 100 µg/mL | > 100 µg/mL | > 100 µg/mL
14 | C/C(=N\c1ccc(CC(=O)O)cc1)C1=C(O)[C@H](N)[C@@H]2Cc3c(c(O)c4c(O)c(C)ccc4c3C)C(=O)[C@]2(O)C1=O.Cl | 6.2 µg/mL | inactive | 3.1 µg/mL | 1.56 µg/mL | 0.39 µg/mL | 1.5 µg/mL | 6.2 µg/mL | 1.56 µg/mL | 12.5 µg/mL | 3.1 µg/mL | 6.2 µg/mL
15 | C/C(=N\NC(=O)c1ccco1)C1=C(O)[C@H](N)[C@@H]2Cc3c(c(O)c4c(O)c(C)ccc4c3C)C(=O)[C@]2(O)C1=O.Cl (stereo in doubt) | > 100 µg/mL | inactive | 50 µg/mL | 50 µg/mL | 3.1 µg/mL | 25 µg/mL | > 100 µg/mL | 50 µg/mL | > 100 µg/mL | 50 µg/mL | > 100 µg/mL
16 | CCCC(=O)N/N=C(\C)C1=C(O)[C@H](N)[C@@H]2Cc3c(c(O)c4c(O)c(C)ccc4c3C)C(=O)[C@]2(O)C1=O.Cl | 50 µg/mL | inactive | 12.5 µg/mL | 12.5 µg/mL | 1.56 µg/mL | 12.5 µg/mL | 50 µg/mL | 12.5 µg/mL | 50 µg/mL | 25 µg/mL | 50 µg/mL
17 | C/C(=N\c1ccc(C)cc1)C1=C(O)[C@H](N)[C@@H]2Cc3c(c(O)c4c(O)c(C)ccc4c3C)C(=O)[C@]2(O)C1=O.Cl | 12.5 µg/mL | inactive | 6.2 µg/mL | 6.2 µg/mL | 0.39 µg/mL | 3.1 µg/mL | 12.5 µg/mL | 6.2 µg/mL | 25 µg/mL | 6.2 µg/mL | 25 µg/mL
18 | C/C(=N\c1ccc(Br)cc1)C1=C(O)[C@H](N)[C@@H]2Cc3c(c(O)c4c(O)c(C)ccc4c3C)C(=O)[C@]2(O)C1=O.Cl | 12.5 µg/mL | inactive | 6.2 µg/mL | 6.2 µg/mL | 0.39 µg/mL | 3.1 µg/mL | 12.5 µg/mL | 3.1 µg/mL | 25 µg/mL | 12.5 µg/mL | 25 µg/mL
19 | C/C(=N\c1ccc(O)cc1)C1=C(O)[C@H](N)[C@@H]2Cc3c(c(O)c4c(O)c(C)ccc4c3C)C(=O)[C@]2(O)C1=O.Cl | 12.5 µg/mL | inactive | 6.2 µg/mL | 3.1 µg/mL | 0.78 µg/mL | 6.2 µg/mL | 12.5 µg/mL | 3.1 µg/mL | 25 µg/mL | 12.5 µg/mL | 50 µg/mL
20 | C/C(=N\N(C)C)C1=C(O)[C@H](N)[C@@H]2Cc3c(c(O)c4c(O)c(C)ccc4c3C)C(=O)[C@]2(O)C1=O.Cl | 12.5 µg/mL | inactive | 6.2 µg/mL | 6.2 µg/mL | 0.78 µg/mL | 3.1 µg/mL | 12.5 µg/mL | 6.2 µg/mL | 6.2 µg/mL | 6.2 µg/mL | 12.5 µg/mL
21 | C/C(=N\NC(=O)Cc1ccccc1)C1=C(O)[C@H](N)[C@@H]2Cc3c(c(O)c4c(O)c(C)ccc4c3C)C(=O)[C@]2(O)C1=O.Cl | 25 µg/mL | inactive | 12.5 µg/mL | 12.5 µg/mL | 6.2 µg/mL | 12.5 µg/mL | 25 µg/mL | 6.2 µg/mL | 50 µg/mL | 12.5 µg/mL | 50 µg/mL
22 | COc1ccc(C(=O)N/N=C(\C)C2=C(O)[C@H](N)[C@@H]3Cc4c(c(O)c5c(O)c(C)ccc5c4C)C(=O)[C@]3(O)C2=O)cc1.Cl (stereo in doubt) | 100 µg/mL | inactive | 25 µg/mL | 25 µg/mL | 3.1 µg/mL | 25 µg/mL | 100 µg/mL | 50 µg/mL | > 100 µg/mL | 50 µg/mL | 100 µg/mL
23 | C/C(=N\N1CCOC1=O)C1=C(O)[C@H](N)[C@@H]2Cc3c(c(O)c4c(O)c(C)ccc4c3C)C(=O)[C@]2(O)C1=O.Cl | 25 µg/mL | inactive | 12.5 µg/mL | 6.2 µg/mL | 1.6 µg/mL | 25 µg/mL | 25 µg/mL | 25 µg/mL | 25 µg/mL | 25 µg/mL | 25 µg/mL

Source: ChEMBL document CHEMBL3244289, “Synthesis and antibacterial activity of 2'-substituted chelocardin analogues” (1979)
